According to ChEMBL document CHEMBL4673335, “Store-Operated Calcium Entry as a Therapeutic Target in Acute Pancreatitis: Discovery and Development of Drug-Like SOCE Inhibitors” (J Med Chem, 2020):
Active and inactive are the calls of the source. No cut-off for these calls is given here.

How the values were obtained:
[1] = target: T1, ORAI1/STIM1 (Homo sapiens) (UniProt Q96D31+Q13586); assay: Inhibition of STIM1/Orai1 (unknown origin) expressed in HEK293 cells assessed as reduction in tBHQ-induced calcium response at 10 uM relative to control; format: cell-based
Outline: (§1)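 HEK cells, calcium imaging by fluorescence microscopy. Ca2+ added after 600 s and intracellular levels recorded. Traces averaged over 200 cells, then scored as AUC, peak amplitude and slope of the Ca2+ rise versus untreated control. Compound working solutions diluted from a 50 mM DMSO stock to 0.1% DMSO in physiologic buffer.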

[2] = Thermodynamic aqueous solubility; format: physicochemical; settings: read-out: Therm_solubility
Outline: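 About 3 mg compound in 3 mL deionized water, vortexed, sonicated 5 min, then shaken overnight at 25 °C. Filtered through a 0.22 μm membrane, DMSO added, diluted about 1:10 in water. Quantified by LC–UV against DMSO standard solutions.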

[3] = Metabolic stability in mouse liver microsomes assessed as compound remaining after 1 hr; format: ADME, Microsome; settings: read-out: Stabilty
Outline: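 Pooled male CD-1 mouse liver microsomes (20 mg/mL protein stock), NADPH-activated. Substrate at 5 μM. Residual parent measured after 1 h incubation.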

HEK293 [4] = assay: Cytotoxicity in HEK293 cells assessed as cell viability at 50 uM after 72 hrs by MTT assay; format: cell-based; settings: human, hek293, 72 h
Outline: (§2)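 MTT viability in HEK cells after 72 h treatment at 50 μM, with or without 100 μM uridine. MTT at 0.25 mg/mL final for 60 min at 37 °C, solubilized in isopropyl alcohol/HCl (1 M), absorbance read at 570 nm. Mean ± SEM, Student t-test against control.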

HEK293 [5] = assay: Cytotoxicity in HEK293 cells assessed as cell viability at 50 uM after 72 hrs in presence of excess uridine by MTT assay; format: cell-based; settings: human, hek293, 72 h; outline: as §2
ORAI1/STIM1 = ORAI1/STIM1 (Homo sapiens, UniProt Q13586+Q96D31); assay: Inhibition of STIM1/Orai1 (unknown origin) expressed in HEK293 cells assessed as reduction in tBHQ-induced calcium response; format: cell-based
[6] = target: T1, ORAI1/STIM1 (Homo sapiens); assay: Inhibition of STIM1/Orai1 (unknown origin) expressed in HEK293 cells assessed as reduction in tBHQ-induced calcium response by measuring decrease in calcium entry AUC at 10 uM relative to control; format: cell-based; outline: as §1
[7] = target: T1, ORAI1/STIM1 (Homo sapiens); assay: Inhibition of STIM1/Orai1 (unknown origin) expressed in HEK293 cells assessed as reduction in tBHQ-induced calcium response by measuring decrease in peak amplitude of calcium entry at 10 uM relative to control; format: cell-based; outline: as §1
[8] = target: T1, ORAI1/STIM1 (Homo sapiens); assay: Inhibition of STIM1/Orai1 (unknown origin) expressed in HEK293 cells assessed as reduction in tBHQ-induced calcium response by measuring decrease in slope of calcium entry at 10 uM relative to control; format: cell-based; outline: as §1
HEK293 [9] = assay: Cytotoxicity in HEK293 cells assessed as cell viability at 10 uM after 24 hrs by MTT assay; format: cell-based; settings: human, hek293, 24 h
Outline: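 MTT viability assay. HEK cells seeded at 20,000 per well, treated 24 h after plating for a further 24 h. MTT at 0.25 mg/mL final for 60 min at 37 °C. Crystals dissolved in isopropyl alcohol/HCl (1 M), absorbance read at 570 nm. Compounds diluted to 0.1% DMSO in culture medium.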

Mus musculus [10] = assay: Anti pancreatitis activity in C57BL/6 mouse model of cerulein-induced acute pancreatitis assessed as amelioration of histological scores at 10 mg/kg, ip administered 30 and 150 mins after the first cerulein injection measured 5 hrs after first cerulein injection by H and E staining based assay; format: functional, organism-based
Outline: (§3)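 Acute pancreatitis induced in mice by i.p. cerulein injections. Test agent given i.p. at 10 mg/kg, 30 and 150 min after the first cerulein injection. Pancreas collected 5 h after the first cerulein injection, H&E stained and scored histologically for inflammation and edema.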

Mus musculus [11] = assay: Anti pancreatitis activity in C57BL/6 mouse model of cerulein-induced acute pancreatitis assessed as reduction of inflammation and edema at 10 mg/kg, ip administered 30 and 150 mins after the first cerulein injection measured 5 hrs after first cerulein injection by H and E staining based assay; format: functional, organism-based; outline: as §3
[12] = dose 3.0 µM, in the assay text read “at 3 uM” for “at 10 uM”

ORAI1/STIM1, sequence (Q96D31 whole entry): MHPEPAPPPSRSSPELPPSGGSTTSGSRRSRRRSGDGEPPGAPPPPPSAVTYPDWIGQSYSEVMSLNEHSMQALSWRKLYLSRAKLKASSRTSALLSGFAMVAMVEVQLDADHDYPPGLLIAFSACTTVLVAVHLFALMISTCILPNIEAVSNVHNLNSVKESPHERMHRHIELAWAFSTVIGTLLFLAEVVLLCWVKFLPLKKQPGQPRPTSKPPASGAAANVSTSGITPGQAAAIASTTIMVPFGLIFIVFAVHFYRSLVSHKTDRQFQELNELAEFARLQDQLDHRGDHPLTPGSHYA
ORAI1/STIM1, sequence (Q13586 whole entry): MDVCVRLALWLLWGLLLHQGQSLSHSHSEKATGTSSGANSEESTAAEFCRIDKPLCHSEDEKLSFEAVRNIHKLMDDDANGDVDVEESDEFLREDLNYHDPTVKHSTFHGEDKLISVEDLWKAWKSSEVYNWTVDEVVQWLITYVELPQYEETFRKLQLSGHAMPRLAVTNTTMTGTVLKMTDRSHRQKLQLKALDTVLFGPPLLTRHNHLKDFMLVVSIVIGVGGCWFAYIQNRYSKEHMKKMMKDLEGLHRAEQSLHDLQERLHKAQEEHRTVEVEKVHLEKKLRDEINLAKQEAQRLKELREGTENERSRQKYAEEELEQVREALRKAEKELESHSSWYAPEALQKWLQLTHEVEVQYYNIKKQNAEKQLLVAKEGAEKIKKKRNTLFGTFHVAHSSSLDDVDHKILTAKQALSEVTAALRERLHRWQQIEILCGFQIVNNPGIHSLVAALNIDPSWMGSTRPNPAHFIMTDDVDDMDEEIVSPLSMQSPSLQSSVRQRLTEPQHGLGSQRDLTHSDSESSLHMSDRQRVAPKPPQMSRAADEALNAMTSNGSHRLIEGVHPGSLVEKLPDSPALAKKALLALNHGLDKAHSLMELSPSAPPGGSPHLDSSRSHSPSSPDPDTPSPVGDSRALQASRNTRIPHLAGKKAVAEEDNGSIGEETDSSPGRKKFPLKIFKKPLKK
T1 sequence (Q13586 23-685 partner limits assumed): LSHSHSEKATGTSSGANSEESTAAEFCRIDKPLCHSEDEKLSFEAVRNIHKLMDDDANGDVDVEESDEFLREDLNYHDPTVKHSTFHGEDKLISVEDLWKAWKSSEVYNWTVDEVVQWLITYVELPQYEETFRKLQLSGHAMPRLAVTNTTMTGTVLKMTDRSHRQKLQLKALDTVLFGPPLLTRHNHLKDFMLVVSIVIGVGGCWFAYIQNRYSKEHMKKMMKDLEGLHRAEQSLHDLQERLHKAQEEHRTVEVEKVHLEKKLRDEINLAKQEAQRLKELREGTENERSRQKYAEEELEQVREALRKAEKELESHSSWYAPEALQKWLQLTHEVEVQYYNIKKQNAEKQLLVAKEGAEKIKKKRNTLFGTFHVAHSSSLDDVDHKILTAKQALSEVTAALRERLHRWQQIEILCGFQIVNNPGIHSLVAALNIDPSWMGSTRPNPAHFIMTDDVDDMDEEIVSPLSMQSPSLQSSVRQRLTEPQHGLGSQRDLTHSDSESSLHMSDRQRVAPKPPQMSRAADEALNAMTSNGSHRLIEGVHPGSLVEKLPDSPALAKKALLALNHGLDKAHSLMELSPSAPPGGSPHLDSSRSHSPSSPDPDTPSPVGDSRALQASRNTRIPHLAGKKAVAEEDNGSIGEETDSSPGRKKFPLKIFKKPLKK
T1 sequence (Q96D31 whole entry): as the sequence (Q96D31 whole entry) above

Question: With O=C(O)c1cccc(-n2cc(-c3ccc(-c4cccc5c4OCCO5)cc3)nn2)c1 as the compound, how does the inhibition ([1]; dose 10.0 µM) read?
Answer: Its inhibition is 44.1%.

Question: What does the source list for COc1cccc(-c2ccc(-n3cc(-c4cccc(C(=O)[O-])c4)nn3)cc2)c1.[Na+]?
Answer: solubility thermodynamic [2]: 856 µg/mL; remaining at 1 h [3]: 91%

Question: For COc1ccc(-c2ccc(-n3cc(-c4cccc(C(=O)O)c4)nn3)cc2)c(OC)c1, which inhibition ([1]; dose 10.0 µM) is on record?
Answer: The inhibition was 56.4%.

Question: With Cc1cccc(F)c1C(=O)Nc1cnc(-c2cc3c(cc2Cl)OC(F)(F)O3)cn1 [ZEGOCRACTIN] as the compound, how does the Activity (HEK293 [4]) read?
Answer: Its Activity is “Toxic”.

Question: What about the Activity (HEK293 [5]) of the same compound?
Answer: The Activity was “Toxic”.

Question: Which inhibition ([1]; dose 10.0 µM) does the source give for COc1cccc(-c2ccc(-c3cn(-c4cccc(C(=O)O)c4)nn3)cc2)c1OC here?
Answer: Its inhibition is 93.3%.

Question: What about the IC50 (ORAI1/STIM1) of the same compound?
Answer: Its IC50 is 781 nM.

Question: And the inhibition [6]?
Answer: Its inhibition is “Active”.

Question: What about the inhibition [7] of the same compound?
Answer: Its inhibition is “Active”.

Question: And the inhibition [8]?
Answer: The inhibition was “Active”.

Question: For O=C(O)c1cccc(-c2cn(-c3ccc(-c4cccc5c4OCCO5)cc3)nn2)c1, which inhibition [1, 12] is on record?
Answer: The inhibition was 70.9%.

Question: What about the Activity (HEK293 [9]) of the same compound?
Answer: Its Activity is 90.5%.

Question: What about the IC50 (ORAI1/STIM1) of the same compound?
Answer: Its IC50 is 1620 nM.

Question: What about the inhibition [6] of the same compound?
Answer: Its inhibition is “Active”.

Question: And the inhibition [7]?
Answer: Its inhibition is “Active”.

Question: What about the inhibition [8] of the same compound?
Answer: Its inhibition is “Active”.

Question: For O=C(O)c1cccc(-c2cn(-c3ccc(-c4ccc5c(c4)OCCO5)cc3)nn2)c1, which IC50 (ORAI1/STIM1) is on record?
Answer: Its IC50 is 1200 nM.

Question: What about the Activity (HEK293 [4]) of the same compound?
Answer: The Activity was “Non-Toxic”.

Question: What about the Activity (HEK293 [5]) of the same compound?
Answer: The Activity was “Non-Toxic”.

Question: For C/C(O)=C(\C#N)C(=O)Nc1ccc(C(F)(F)F)cc1 [TERIFLUNOMIDE], which Activity (HEK293 [4]) is on record?
Answer: Its Activity is “Non-Toxic”.

Question: For O=C(O)c1cccc(NC(=O)c2ccc(-c3ccc4c(c3)OCCO4)cc2)c1, which inhibition ([1]; dose 10.0 µM) is on record?
Answer: Its inhibition is 22.6%.

Question: And the Activity (HEK293 [9])?
Answer: The Activity was 95.3%.

Question: And the Activity (HEK293 [5])?
Answer: The Activity was “Non-Toxic”.

Question: Which inhibition ([1]; dose 10.0 µM) does the source give for O=C(O)c1cccc(-n2cc(-c3ccc(-c4ccc5c(c4)OCCO5)cc3)nn2)c1 here?
Answer: The inhibition was 81.1%.

Question: What about the Activity (HEK293 [9]) of the same compound?
Answer: Its Activity is 71.7%.

Question: For Cc1c(-c2ccc(-c3ccccc3F)cc2)nc2ccc(F)cc2c1C(=O)O [BREQUINAR], which Activity (HEK293 [4]) is on record?
Answer: The Activity was “Non-Toxic”.

Question: For COc1ccc(OC)c(-c2ccc(-c3cn(-c4ccncc4F)nn3)cc2)c1, which inhibition ([1]; dose 10.0 µM) is on record?
Answer: The inhibition was 26.2%.

Question: For COc1ccc(OC)c(-c2ccc(-n3cc(-c4cccc(C(=O)O)c4)nn3)cc2)c1, which inhibition ([1]; dose 10.0 µM) is on record?
Answer: The inhibition was 76.2%.

Question: For COc1cccc(OC)c1-c1ccc(-n2cc(-c3cccc(C(=O)O)c3)nn2)cc1, which inhibition ([1]; dose 10.0 µM) is on record?
Answer: The inhibition was 25.8%.

Question: With O=C(O)c1cccc(-n2cc(-c3ccc(-c4ccccc4)cc3)nn2)c1 as the compound, how does the inhibition [1, 12] read?
Answer: The inhibition was 1.8%.

Question: For COc1cccc(-c2ccc(-n3cc(-c4cccc(C(=O)O)c4)nn3)cc2)c1, which inhibition [1, 12] is on record?
Answer: The inhibition was 85.1%.

Question: What about the inhibition [6] of the same compound?
Answer: The inhibition was “Active”.

Question: What about the inhibition [7] of the same compound?
Answer: The inhibition was “Active”.

Question: What about the inhibition [8] of the same compound?
Answer: Its inhibition is “Active”.

Question: For COc1ccc(OC)c(-c2ccc(-n3cc(-c4ccnc(C(=O)O)c4)nn3)cc2)c1, which inhibition ([1]; dose 10.0 µM) is on record?
Answer: The inhibition was 79.9%.

Question: Which Activity (HEK293 [9]) does the source give for COc1cc(OC)cc(-c2ccc(-n3cc(-c4cccc(C(=O)O)c4)nn3)cc2)c1 here?
Answer: The Activity was 94.3%.

Question: And the IC50 (ORAI1/STIM1)?
Answer: Its IC50 is 802 nM.

Question: And the Activity (HEK293 [4])?
Answer: The Activity was “Non-Toxic”.

Question: And the Activity (HEK293 [5])?
Answer: The Activity was “Non-Toxic”.

Question: For COc1ccc(OC)c(-c2ccc(-n3cc(-c4ccncc4F)nn3)cc2)c1, which inhibition ([1]; dose 10.0 µM) is on record?
Answer: Its inhibition is -4.9%.

Question: With COc1ccc(OC)c(-c2ccc(-c3cn(-c4ccnc(C(=O)O)c4)nn3)cc2)c1 as the compound, how does the inhibition ([1]; dose 10.0 µM) read?
Answer: Its inhibition is 57.2%.

Question: What does the source list for O=C([O-])c1cccc(-c2cn(-c3ccc(-c4ccc5c(c4)OCCO5)cc3)nn2)c1.[Na+]?
Answer: solubility thermodynamic [2]: 668 µg/mL; remaining at 1 h [3]: 94%

Question: For O=C(O)c1cccc(-c2cn(-c3ccc(-c4ccccc4)cc3)nn2)c1, which inhibition ([1]; dose 10.0 µM) is on record?
Answer: The inhibition was 51%.

Question: With COc1ccc(F)c(-c2ccc(-n3cc(-c4cccc(C(=O)[O-])c4)nn3)cc2)c1.[Na+] as the compound, how does the solubility thermodynamic [2] read?
Answer: The solubility thermodynamic was 1170 µg/mL.

Question: And the remaining at 1 h [3]?
Answer: Its remaining at 1 h is 93%.

Question: With COc1cccc(-c2ccc(-c3cn(-c4cccc(C(=O)O)c4)nn3)cc2)c1 as the compound, how does the inhibition [1, 12] read?
Answer: The inhibition was 29.5%.

Question: Which results are given for O=C(O)c1cccc(C(=O)Nc2ccc(-c3ccc4c(c3)OCCO4)cc2)c1?
Answer: inhibition ([1]; dose 10.0 µM): 51.8%; Activity (HEK293 [9]): 50.3%; Activity (HEK293 [4]): Toxic; Activity (HEK293 [5]): Non-Toxic

Question: With COc1cccc(-c2ccc(-n3cc(-c4cccc(C(=O)O)c4)nn3)cc2)c1OC as the compound, how does the inhibition [1, 12] read?
Answer: The inhibition was 96.5%.

Question: What about the inhibition [6] of the same compound?
Answer: Its inhibition is “Active”.

Question: What about the inhibition [7] of the same compound?
Answer: Its inhibition is “Active”.

Question: And the inhibition [8]?
Answer: The inhibition was “Active”.

Question: What about the Activity (Mus musculus [10]) of the same compound?
Answer: The Activity was “Active”.

Question: What about the Activity (Mus musculus [11]) of the same compound?
Answer: Its Activity is “Active”.
